# High-throughput results (PubChem BioAssay)
# This excerpt belongs to a sample that is enriched for hits.
# Yeast life ext = compounds extending yeast replicative lifespan, primary screen, S. cerevisiae, OD615; S. cerevisiae growth with nicotinamide; deaD strain in restrictive glucose medium; inhibition of the nicotinamide effect, % at 10 µM; 130,000 compounds, 0.68% hits;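 active = inhibition above a set limit, placed 3 SD over the median of all compounds, cut at about 26% in these data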;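 note: 0% = nicotinamide-treated wells and 100% = cells grown without nicotinamide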
#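 Material: Modified budding yeast, DeaD strain | Medium: Restrictive glucose medium | Probe or stimulus: 1.5 mM nicotinamide | Dosing: Single dose 10 µM compound, 0.25% DMSO | Times: 48 h at 30 °C | Technique: OD615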
# PostGolgi ctrl = growth inhibition of yeast control strain, primary screen, counter-screen for post-Golgi transport modulator project | AID 738, 2007 | 98,000 compounds, 5% hits | efflux-deficient yeast background strain, growth absorbance A615, 16 h | inhibition, % at 10 µM
# Yeast growth inh = growth inhibitors of yeast BB579 in restrictive medium, primary screen, yeast lifespan-shortening project, S. cerevisiae; OD615, 48 h; AID 804, 2007; inhibition, % at 10 µM; 140,000 compounds, 0.51% hits;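 active = inhibition above a set limit, 3 SD over the mean compound inhibition, cut at about 44% in these data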
#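 Material: Saccharomyces cerevisiae DeaD strain BB579, replicative lifespan model yeast; buffer or medium: CSMM-D restrictive synthetic medium containing dextrose (glucose); compound: 10 µM single dose, DMSO 0.25%; timing: 48 h compound exposure at 30 °C after 4 h preincubation; signal: turbidity as optical density at 615 nm; benchmarks: positive control amphotericin B 10 µg/mL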
# PostGolgi yeast = phenotypic screen on post-Golgi transport, primary screen; post-Golgi transport phenotypic cell assay; 98,000 compounds, 0.9% hits; inhibition, % at 10 µM; AID 739, 2007;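 note: yeast cells grown in 1536-well plates; yeast grown about 18 h at 30C before absorbance read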
# * = called active by the depositor; . = not tested or not shown. Cut-off read from the data, not from the text of the source, unless noted: active = inhibition above about 30%; inactive = the rest.
SMILES,Yeast life ext,PostGolgi ctrl,Yeast growth inh,PostGolgi yeast
Clc1ccc(Nc2ncnc3ccc(Br)cc23)cc1,0,33*,-21,-3
O=C(Nc1ccc(CN2CCOCC2)cc1)c1ccc(-c2ccc(Br)cc2)o1,-16,60*,-42,0
O=C(Nc1ncc(Br)s1)C(Cc1ccccc1)n1cccc1 (configuration not stated),-13,89*,-9,87*
O=C(CC1Nc2ccccc2NC1=O)Nc1cc(Cl)cc(Cl)c1 (configuration not stated),-27,67*,-47,12
COC(=O)C1=C(C)N=c2s/c(=C/c3cccs3)c(=O)n2C1c1cccs1 (configuration not stated),-18,2,-58,7
Cn1c(SCC(=O)Nc2nc3c(s2)CCCC3)nnc1-c1ccccc1,-11,9,-10,-6
O=C(CC1SC(=O)N(Cc2cccc3ccccc23)C1=O)Nc1nccs1 (configuration not stated),0,33*,-35,-24
CCOc1ccccc1C(=O)Nc1cc(OC)ccc1OC,-7,47*,-22,1
Cc1cc2c(cc1C)CSC(c1c(O)ccc3ccccc13)SC2,-9,100*,20,103*
CCOC(=O)N1CCN(C(=O)CSCc2ccc(Cl)cc2)CC1,11,36*,-39,2
CC1(C)Cc2c(C#N)c(NCCCO)nc(-c3ccccc3)c2CO1,-10,85*,-75,-15
Cc1c(NS(=O)(=O)c2cccc(C(=O)NCc3ccc(Cl)cc3)c2)c(=O)n(-c2ccccc2)n1C,-10,31*,3,10
CCOC(=O)C1CCN(C(=O)c2cccc(C(=O)N3CCC(C(=O)OCC)CC3)c2)CC1,-1,6,-45,-2
COc1ccc(C2CC(c3cccs3)=NN2C(=O)c2ccc(Br)o2)cc1 (configuration not stated),4,.,-21,.
Cc1cc2oc(C(=O)NCc3ccncc3)c(C)c2cc1C,-11,36*,7,-7
CN1CCN(CC(=O)Nc2ccccc2[N+](=O)[O-])CC1,6,.,-28,.
O=C(COC(=O)c1cc(S(=O)(=O)N2CCOCC2)ccc1O)NCCc1ccccc1,-12,-5,-49,4
COc1cc2c(cc1NS(=O)(=O)N1CCCCC1)oc1ccccc12,-8,68*,-41,21
COc1ccc2cc(CCNC(=O)c3ccc(Br)o3)c(=O)[nH]c2c1,7,99*,-10,13
CN=C(Nc1ccccc1)SC1CC(=O)N(c2ccc(C(=O)OC)cc2)C1=O (configuration not stated),-13,37*,-41,5
COC(=O)c1ccccc1NC(=O)c1ccc(COc2ccccc2)o1,-13,36*,-29,-12
Cc1oc(C)c2c(=O)ccc3c(c12)OC(N)=C(C#N)C3c1ccc(F)cc1 (configuration not stated),-13,-5,19,-1
CC(=O)c1ccc(N2CCN(C(=O)COc3ccc(F)cc3)CC2)c(F)c1,-26,12,-40,4
Cc1ccc(NC(=O)CCc2ccc(S(=O)(=O)N3CCOCC3)cc2)c(C)c1,-4,1,21,-4
CCOC(=O)CCc1c(C)c2ccc(O)cc2oc1=O,-17,7,-31,-2
SMILES,Yeast life ext,PostGolgi ctrl,Yeast growth inh,PostGolgi yeast
COc1cnn(-c2ccccc2)c(=O)c1SCc1ccc(Cl)cc1Cl,-4,36*,-21,-5
CC(=O)c1ccc(N(C(=O)Cc2c[nH]c3ccccc23)C(C(=O)NC2CCCCC2)c2cccs2)cc1 (configuration not stated),-5,-3,-43,2
COc1ccccc1CNC(=O)CSc1nc(-c2ccccc2)cn1N,-14,1,15,11
CCc1ccc(NC(=O)C(CC)c2ccccc2)cc1 (configuration not stated),11,.,-12,.
COc1ccc(-c2nc(N3CCCCCC3)sc2C(=O)c2ccccc2)cc1,1,16,-50,-7
COCCN(Cc1cc2cccc(C)c2[nH]c1=O)C(=O)c1ccccc1,-15,35*,-40,6
COc1ccc(C(=O)/C=C/c2cn(CN3CCN(C)CC3)c3ccccc23)cc1,-33,33*,-51,4
O=C(Nc1ccccc1N1CCCCC1)c1ccco1,-19,33*,-51,2
CCOC(=O)N1CCC(=NNS(=O)(=O)c2cccc([N+](=O)[O-])c2)CC1,-8,7,1,-1
Cc1cc(C)c(C#N)c(SCS(=O)Cc2ccccc2)n1 (configuration not stated),-4,-1,-40,-2
CCn1c(Cc2ccc(OC)cc2)nnc1SCC(=O)NC1CCCCC1,-20,31*,-46,7
COc1ccccc1-n1nnnc1SCC(=O)NC1CCCC1,-2,42*,-41,-2
Cc1cc2ncn(C3CC(=O)N(Cc4ccccc4)C3=O)c2cc1C (configuration not stated),-1,40*,-78,5
CCN1C(=O)N(C)C(N(O)C(=O)NC)C1(C)C (configuration not stated),0,5,-49,-3
CCOC(=O)C1CCN(C(=O)Cc2cccs2)CC1,-17,36*,-32,-4
COc1cc(SC#N)ccc1N=Cc1c(C)[nH]n(-c2ccc(Cl)cc2)c1=O,-2,32*,-19,10
c1ccc(Nc2cc(-c3ccccc3)nc3ncnn23)cc1,-9,15,-67,93*
CC(C)NC(=O)c1ccccc1-c1nc(-c2ccccc2Cl)no1,-9,8,-57,-3
Cc1ccc(S(=O)(=O)N[C@H](C(=O)N2CCC(C(=O)N3CCC[C@H]3C(=O)O)CC2)C(C)C)cc1,-10,-10,-18,11
CCOC(=O)C1CCN(CC(O)COc2ccc(C(C)(C)C)cc2)CC1 (configuration not stated),-10,59*,-66,29
COc1ccc(NS(=O)(=O)c2cc([N+](=O)[O-])ccc2N/N=C\c2c(C)[nH]c3ccccc23)cc1,3,13,-65,0
CCNc1nc(NC(C)C)nc(SCCOC(=O)c2ccccc2)n1,-1,.,-16,.
O=c1cc(N2CCCCC2)c(-c2ccccc2)nn1Cc1ccccc1Cl,-6,44*,-5,-4
CC1=NNC(=O)C1CCC(=O)N/N=C\c1ccccc1[N+](=O)[O-] (configuration not stated),-18,13,-26,4
CCCCN(CC)S(=O)(=O)N1CCC(C(=O)NCc2ccc(F)cc2)CC1,-9,26,-23,-1
SMILES,Yeast life ext,PostGolgi ctrl,Yeast growth inh,PostGolgi yeast
Cc1cc(Cl)c(OCCCCNC(C)(C)C)c(Br)c1,6,.,-14,.
Cc1ccc(NC(=S)c2nc3ccccc3[nH]2)cc1,-10,51*,-6,2
Cc1ccc(-n2c(Cc3cccn3C)nnc2SCC(=O)N2CCc3ccccc32)cc1,-26,45*,-54,7
CCOC(=O)c1cncc(C(=O)O)c1,-2,-2,-23,-8
CC12CCC(C(=O)Nc3cccc4ccccc34)(C1Br)C2(C)C (configuration not stated),5,40*,-33,-3
COc1ccc(CSc2n[nH]c(C)n2)cc1Br,-13,9,-35,17
